Results on one compound are retold here after ChEMBL document CHEMBL4613269, “2-((4-Arylpiperazin-1-yl)methyl)benzonitrile Derivatives as Orally Available Inhibitors of Hepatitis C Virus with a Novel Mechanism of Action” (J Med Chem, 2020).

Structures are written as SMILES. The source made the active and inactive calls. No cut-off for these calls is given here.

Data set [1] is described as follows: Cytotoxicity in human Huh7.5 cells assessed as reduction in cell viability incubated for 96 hrs by MTT assay. Type of data set: cell-based. An outline of the steps:
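Huh7.5 cells seeded 24 h before compound addition. Viability read by MTT at 96 h. Eight-step 1:5 serial dilutions in triplicate; CC50 by Reed & Muench; three independent experiments.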

Data set [2] is described as follows: Toxicity in Kunming mouse assessed as effect on AST level at 250 to 1000 mg/kg dosed via single oral gavage and measured on day 7 post treatment. Type of data set: organism-based. The note with it: in vivo. An outline of the steps:
(§1)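 Kunming mice, 4 groups of n = 6 (3 male, 3 female). Fasted from 12 h before to 1 h after dosing. Single oral gavage of 250, 500 or 1000 mg/kg suspended in 0.5% CMC-Na, or vehicle alone. Followed for 7 days: survival, body weight before and at day 7. Day-7 blood taken for AST, ALT, urea nitrogen and creatinine.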

Data set [3] is described as follows: Toxicity in Kunming mouse assessed as induction of mortality at 250 to 1000 mg/kg dosed via single oral gavage and measured on day 7 post treatment. Type of data set: organism-based. As to conditions: in vivo. The method in brief:
as §1

The subject of another data set is Zika virus. Nature of the data set: Antiviral activity against Zika virus infected in Vero E6 cells assessed as reduction in virus-induced cytopathic effect incubated for 96 hrs by CCK8 assay. Type of data set: functional, organism-based. As to conditions: Vero C1008, 96 h.
Data set [4] in a line: Clearance in Sprague-Dawley rat at 5 mg/kg, iv measured after 0.08 to 72 hrs post dose by LC-MS/MS analysis. As to conditions: in vivo. Type of data set: ADME, organism-based. The method in brief:
(§2)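 Single dose to fasted (12 h) animals: oral gavage 15 mg/kg as suspension in 0.5% CMC-Na, or iv 5 mg/kg dissolved in citric acid buffer pH 5.0 with 2.5% DMSO. Jugular vein blood on heparin at 0.08 (iv only) to 72 h. Plasma assayed by LC-MS/MS; parameters from noncompartmental analysis.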

A short description of data set [5]: Drug level in beagle dog at 15 mg/kg, po measured after 72 hrs post dose by LC-MS/MS analysis. Type of data set: ADME, organism-based, Canis lupus familiaris. As to conditions: in vivo, read-out: Drug uptake. The method in brief:
as §2

A short description of data set [6]: Selectivity index, ratio of CC50 for cytotoxicity in human Huh7.5 cells assessed as reduction in cell viability incubated for 96 hrs by MTT assay to EC50 for antiviral activity against HCV J6/JFH/JC1 infected in human Huh7.5 cells incubated for 72 hrs by In-Cell Western assay. Type of data set: toxicity, cell-based. The note with it: read-out: Ratio CC50/EC50. The method in brief:
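HCVcc (MOI=0.1) infected Huh7.5 cells co-treated with eight-step 1:5 serial dilutions, triplicate wells. After 72 h, fixed, permeabilized, and stained for HCV Core and GAPDH with IR-dye secondaries. Core normalized to GAPDH. CC50 came from MTT at 96 h in uninfected Huh7.5 cells. EC50/CC50 were derived by Reed & Muench, mean ± SD of three independent experiments.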

For data set [7], the system named is Hepatitis C virus. Nature of the data set: Antiviral activity against HCV genotype 2a pseudoparticle infected in human Huh7.5 cells assessed as reduction in viral replication. As to conditions: Hepacivirus hominis; subtype 2a. Type of data set: functional, organism-based. The method in brief:
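Genotype 1b or 2a HCV pseudoparticles made by co-transfecting HEK 293T cells with envelope and luciferase-reporter HIV plasmids; input standardized by luciferase. Huh7.5 cells co-incubated with compound and HCVpp for 4 h at 37°C, washed, then luciferase read at 72 h.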

Data set [8] relates to Hepatitis C virus. Nature of the data set: Antiviral activity against HCV GS4.3 infected in human Huh7.5 cells assessed as reduction in viral NS3 protein levels at 0.1 to 5 uM incubated for 14 days by Western blot assay. Type of data set: functional, organism-based. As to conditions: Hepacivirus hominis.
Data set [9] concerns Hepatitis C virus. Nature of the data set: Antiviral activity against HCV with glycoprotein E1 F291V mutant infected in human Huh7.5 cells assessed as reduction in viral RNA levels incubated for 72 hrs by qRT-PCR analysis. Type of data set: functional, organism-based, Hepacivirus hominis. The method in brief:
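Huh7.5 cells seeded at 3×10^4/cm², infected 24 h later with wild-type or mutant HCV stock while compound or solvent was added at the same time. Intracellular HCV RNA measured by qRT-PCR at 72 h, normalised to GAPDH, 2^-ΔCT method. EC50 by Reed & Muench from eight-step 1:5 serial dilutions, triplicate wells.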

Data set [10] can be described thus: Tmax in beagle dog at 15 mg/kg, po measured after 0.08 to 72 hrs post dose by LC-MS/MS analysis. Type of data set: ADME, organism-based, Canis lupus familiaris. As to conditions: in vivo.
The subject of data set [11] is Hepatitis C virus. Description: Antiviral activity against HCV GS4.3 infected in human Huh7.5 cells assessed as […] at 0.008 to 1 uM incubated with drug for 2 hrs after viral infection and measured after 72 hrs by Western blot assay. Type of data set: functional, organism-based. As to conditions: Hepacivirus hominis.
Data set [12] relates to Hepatitis C virus. Description: Synergistic antiviral activity against HCV infected in human Huh7.5 cells assessed as reduction in HCV core protein level by measuring (q) value at 0.1 uM in presence of 0.025 uM simeprevir incubated for 72 hrs by Western blot assay based Webb method relative to control. Type of data set: functional, Hepacivirus hominis. An outline of the steps:
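Huh7.5 cells in 6-well plates were infected with HCV in the presence of 0.1 μM test compound combined with simeprevir 0.025 μM, sofosbuvir 0.1 μM or daclatasvir 0.016 nM. Western blot at 72 h gave HCV core protein relative to actin, normalized to control. q calculated by Webb's method (q<1 antagonism, =1 addition, >1 synergy); over 3 independent experiments.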

Data set [13] can be described thus: Half life in Sprague-Dawley rat at 15 mg/kg, po measured after 0.08 to 72 hrs post dose by LC-MS/MS analysis. Type of data set: ADME, organism-based. The note with it: in vivo. The method in brief:
as §2

Data set [14] can be described thus: Selectivity index, ratio of CC50 for cytotoxicity in human Huh7.5 cells assessed as reduction in cell viability incubated for 96 hrs by MTT assay to EC50 antiviral activity against HCV J6/JFH/JC1 infected in human Huh7.5 cells assessed as reduction in viral RNA levels incubated for 72 hrs by qRT-PCR analysis. Type of data set: toxicity, cell-based. The note with it: read-out: Ratio CC50/EC50. An outline of the steps: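 Selectivity index = CC50/EC50. CC50: Huh7.5 cells seeded at 3×10^4/cm², medium with compound added at 24 h, MTT read at 96 h. EC50: HCVcc-infected Huh7.5 cells treated for 72 h, HCV RNA by qRT-PCR normalised to GAPDH. Serial 1:5 dilutions in eight steps, Reed & Muench calculation, means ± SD of three independent experiments.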

Data set [15] can be described thus: Cmax in beagle dog at 15 mg/kg, po measured after 0.08 to 72 hrs post dose by LC-MS/MS analysis. On the set-up: dose 15 mg/kg, route oral. The note with it: in vivo. Type of data set: ADME, organism-based, Canis lupus familiaris. The method in brief: as §2
For data set [16], the system named is Hepatitis C virus. Nature of the data set: Antiviral activity against wild type HCV by qRT-PCR analysis based by Reed-Muench method. Type of data set: functional, organism-based, Hepacivirus hominis. An outline of the steps: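 Huh7.5 cells seeded 24 h, then infected with wild-type (or mutant) HCV with compound added at the same time. Incubated 72 h. Intracellular HCV RNA measured by qRT-PCR, 2^-ΔCt method, normalized to GAPDH. Eight-step 1:5 serial dilutions in triplicate; EC50 by Reed & Muench; three independent experiments.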

In data set [17] the test system is Hepatitis C virus. Description: Antiviral activity against HCV GS4.3 infected in human Huh7.5 cells assessed as […] at 0.008 to 1 uM pre-incubated with drug for 2 hrs before viral infection and measured after 72 hrs by Western blot assay. Type of data set: functional, organism-based. The note with it: Hepacivirus hominis.
A short description of data set [18]: Half life in beagle dog at 15 mg/kg, po measured after 0.08 to 72 hrs post dose by LC-MS/MS analysis. Type of data set: ADME, organism-based, Canis lupus familiaris. As to conditions: in vivo. An outline of the steps:
as §2

Data set [19] is described as follows: Apparent Volume of distribution in beagle dog at 5 mg/kg, iv measured after 0.08 to 72 hrs post dose by LC-MS/MS analysis. Type of data set: ADME, organism-based, Canis lupus familiaris. The note with it: in vivo, read-out: Vz. An outline of the steps:
as §2

Data set [20] in a line: Selectivity index, ratio of CC50 for cytotoxicity in African green monkey Vero cells to EC50 for Antiviral activity against Coxsackievirus B3 infected in Vero cells. Type of data set: toxicity, cell-based. As to conditions: read-out: Ratio CC50/EC50.

As to `CN(C)CCN(C)c1ccc(C#N)c(CN2CCN(c3ccc(Cl)cc3)CC2)c1`, the half-maximal cytotoxic concentration (CC50) at 96 h in [1] lay in the range of 12800 to 14800 nM. Further, the Activity entry was “Non-Toxic” in data set [2], “Non-Toxic” in data set [3] and “Dose-dependent effect” in the data set on Hepatitis C virus [7]. Also, the EC50 stood at 5150 nM in the data set on Zika virus, 120 nM in the data set on Hepatitis C virus [9] and 3 nM in the data set with Hepatitis C virus [16]. In addition, the clearance in data set [4] was 18.1 mL/min/kg. For the same compound, in data set [5], the concentration at 72 h was 0.69 ng/mL. Further, the values for the selectivity ratio in data set [6], in data set [14] and in data set [20] were 111 to 154, 671 and 3, respectively. For the same compound, the result in the data set on Hepatitis C virus [8] and in the data set on Hepatitis C virus [17] was inactive. Moreover, the Tmax in data set [10] stood at 3 h. Besides, the result with Hepatitis C virus [11] was Active. The Ratio in the data set on Hepatitis C virus [12] turned out to be 1.05. The half-life in data set [13] was 12.8 h; in data set [18], 12.7 h. Further, in data set [15], the concentration peaked (Cmax) at 94.5 ng/mL. Moreover, in data set [19], the Vd is 49.2 L/kg.
